Data taken from ChEMBL document CHEMBL4513216, “Probing the Open Global Health Chemical Diversity Library for Multistage-Active Starting Points for Next-Generation Antimalarials” (ACS Infect Dis, 2020).

experiment: Toxicity liver stage against HepG2, at 10uM; type: cell-based; parameters: test concentration 10 uM, cell line HepG2-A16-CD81EGFP; settings: human, HepG2-A16-CD81EGFP cells; read-out: INHIBITION
How it was run: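 Uninfected HepG2-A16-CD81EGFP cells, 3 × 10^3 per well, 1536-well, plated on prespotted compound at 10 μM final, parasite-free screening media added to match infected plates; puromycin 10 μM positive, DMSO 0.5% negative; run in parallel with 48 h PbLuc assay at 37 °C, 5% CO2; viability by CellTiter-Glo luminescence, normalized to controls.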

Point of comparison: `CC(=O)N1CCCC1c1nc(N(C)C)ncc1-c1ccccc1` (stereo unspecified), cytotoxicity at 10 µM 6.12%. Against it:
- COC(=O)CN1N=C(C(=O)N2CCCC2)S(=O)(=O)c2ccccc21 — lower, -8.25%
- CC(c1nc(-c2cccnc2)no1)N(C)CCCOc1ccccc1 (stereo unspecified) — lower, -2.14%
- COCC(O)CNc1cncc(Br)c1 (stereo unspecified) — lower, -2.52%
- O[C@@H]1CN(Cc2cccnc2)C[C@H]1Oc1ccccc1 — lower, -23.2%
- CC(=O)N1CCCn2nc(CNS(=O)(=O)N(C)C(C)C)cc2C1 — lower, 3.54%
- COc1ccc(C(=O)N(Cc2cnn(C)c2)C(C)C)cc1OC(F)F — lower, -5.17%
- O=C(c1ccc(O)nc1)N1CCN(C(=O)c2ccc(F)c(F)c2)CC1 — lower, -10.3%
- CCOCC1CN(CCN(C)C)Cc2cnn(CC3CCCC3)c21 (stereo unspecified) — lower, 5.77%
- NC(=O)c1ccc(CN2CCCC(N3CCCCCC3)C2)cc1 (stereo unspecified) — lower, -6.46%
- Cc1nnc(CCNC(=O)C2CC(=O)N(C(C)(C)C)C2)s1 (stereo unspecified) — lower, -3.27%
- Cc1ncccc1NC(=O)[C@@H]1C[C@@H]2CCN(Cc3cccs3)C[C@H]2O1 — lower, -72.9%
- Cc1csc2ncnc(N3CCCC(Cn4cc(C(C)(C)O)nn4)C3)c12 (stereo unspecified) — lower, 2.74%
- O=C(NCCO)Nc1c(F)cccc1Oc1ccccc1 — lower, 1.36%
- COc1ccc(-n2cccn2)c(CN2CCC3(CCNCC3)C2)c1 — lower, 0.0652%
- CC(C)Cc1ncc2c(n1)CN(C(=O)c1ccc(CN3CCCC3)o1)C2 — lower, -1.66%
- COc1cc(CC(O)CO)c(OC)c2c1OCO2 (stereo unspecified) — lower, -9.96%
- Cc1ccc([C@@H]2CN(C(=O)c3cc(C)n[nH]3)C[C@H]2NC(=O)C2CC2)cc1 — lower, -7.77%
- CN(CC1CC1)C(=O)c1cc2c(c(S(N)(=O)=O)c1)CCC2 — lower, -51.1%
- CCc1noc(CN(CC(=O)N2CCCCC2)c2cccc(C)c2)n1 — lower, -6.61%
- CCc1nsc(N2CCc3sccc3C2)n1 — lower, 1.56%
- COc1ccc2c(c1)CC(C(=O)N(C)CCCc1cnn(C)c1)CO2 (stereo unspecified) — lower, -7.55%
- CCCc1nc(C)cc(N2Cc3cnn(CCO)c3C2)n1 — lower, -129%
- Cc1ccc2c(n1)N(CC1CC1)CCN(C(=O)c1ccncc1F)C2 — lower, -0.182%
- O=C(NCC1CCC2(CCNCC2)CO1)c1cnccn1 (stereo unspecified) — higher, 9.51%
- CN(CCCNC(=O)c1ccccc1F)CC(F)(F)F — lower, -9.25%
- Cc1nc(CNC(=O)NCC(O)c2ccc(F)cc2F)cs1 (stereo unspecified) — higher, 6.5%
- CCN(Cc1nc2c(cnn2C)c(=O)[nH]1)c1cccc(F)c1 — lower, -0.746%
- Cc1cnn(CC2CN(CCc3cccs3)CCO2)c1 (stereo unspecified) — lower, -14.2%
- CCn1c(C2CCCN(C(=O)c3ccc[nH]3)C2)nn(CCN(C)C)c1=O (stereo unspecified) — lower, 2.67%
- O=C(NCC(=O)N1CCc2ccccc2C1)c1ccoc1 — lower, -4.59%
- CC(C)OCCCN(Cc1cnn(C)c1)Cc1ccccn1 — lower, 1.24%
- CC(=O)N1CCC(C(=O)NC2CCc3nccn3C2)CC1 (stereo unspecified) — lower, -13.4%
- COc1cccc(OC)c1-c1ccnc2cc(CC(=O)NC(C)C)nn12 — lower, -8.05%
- CCCC(=O)N(CC)C(c1cccnc1)c1ccc2c(c1)CCO2 (stereo unspecified) — lower, 0.217%
- Cc1cnn(CC2CN(CC(=O)Nc3sccc3C#N)CCO2)c1 (stereo unspecified) — lower, -0.935%
- O=C(NCc1nncn1C1CC1)C1(c2ccc(F)cc2)CCOCC1 — lower, -10.4%
- CC[C@H](C)Nc1nccc(-c2cnc3sc(C)c(C)n3c2=O)n1 — higher, 11.1%
- CCCc1nc(CN(CCO)Cc2cc(Br)ccc2F)no1 — lower, -5.1%
- O=C1CCC2(CCN(c3ncc(F)cn3)CC2)N1Cc1ccncc1 — lower, 5.02%
- Cc1ccc(-c2noc(CCC3CCN(C)CC3)n2)nn1 — lower, -5.79%
- CC(=O)N1CCN(Cc2coc(-c3cccc(F)c3)n2)CC1 — lower, -3.78%
- CNC(=O)c1ccc(C(=O)N2CCCCC2Cn2cc(C)cn2)cn1 (stereo unspecified) — lower, -3.54%
- Cc1cc(C(F)(F)F)cc(N2C[C@@H](CN3CCOCC3)[C@@H](CO)C2)n1 — lower, -6.02%
- CN(CCC#N)C(=O)CCOc1cccc(F)c1 — lower, -2.46%
- CC(C)(C)C(=O)N1CCCC1c1nc(O)cc(-c2ccccn2)n1 (stereo unspecified) — lower, -1.26%
